Converted amounts (≈) assume the structure as drawn.
Columns and labels:
Rattus norvegicus [1] = assay: Reduction of adipose triacylglycerol synthesis in 14 hrs fasted Han-Wistar rat assessed as decrease in ratio of [3H]palmitic acid incorporation in to TAG and DAG at 8 mg/kg, po after 1.5 hrs relative to control; format: functional; parameters: scale not given: the % may be the effect or the level left
In short: (§1)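 Male Han-Wistar rats (~300 g) on chow diet were given compound by oral gavage, suspended in HPMC/Tween. At 1.5 h they were anaesthetised with inactin and a bolus of [3H]-palmitic acid was given via a jugular cannula. Epididymal fat was taken 20 min later, homogenised in duplicate with [14C]-oleic acid internal standard, and lipids separated by HPLC. Result is % reduction of the TAG/DAG label ratio versus vehicle; n = 10.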

[2] = target: T1, Sterol O-acyltransferase 1 (Homo sapiens, UniProt P35610); assay: Inhibition of human ACAT1 by liquid scintillography
T1 sequence (P35610 whole entry): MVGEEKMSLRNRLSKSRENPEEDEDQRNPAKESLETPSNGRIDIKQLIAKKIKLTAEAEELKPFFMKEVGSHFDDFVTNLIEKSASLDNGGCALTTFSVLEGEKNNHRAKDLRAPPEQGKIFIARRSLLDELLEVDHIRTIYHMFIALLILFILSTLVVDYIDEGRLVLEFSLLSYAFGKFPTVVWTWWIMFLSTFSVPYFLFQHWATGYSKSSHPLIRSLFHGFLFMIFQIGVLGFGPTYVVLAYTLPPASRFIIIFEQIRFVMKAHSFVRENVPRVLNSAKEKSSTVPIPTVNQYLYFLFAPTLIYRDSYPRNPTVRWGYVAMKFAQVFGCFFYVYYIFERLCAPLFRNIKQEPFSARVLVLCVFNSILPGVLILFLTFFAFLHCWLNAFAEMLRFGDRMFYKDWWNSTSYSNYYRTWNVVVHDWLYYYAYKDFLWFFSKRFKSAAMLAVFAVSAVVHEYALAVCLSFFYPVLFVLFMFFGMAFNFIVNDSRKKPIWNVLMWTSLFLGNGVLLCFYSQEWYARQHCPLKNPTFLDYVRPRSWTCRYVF

CYP1A2 = target: T2, CYP1A2 (Homo sapiens, UniProt P05177); assay: Inhibition of CYP1A2 at 30 uM; format: ADME
T2 sequence (P05177 whole entry): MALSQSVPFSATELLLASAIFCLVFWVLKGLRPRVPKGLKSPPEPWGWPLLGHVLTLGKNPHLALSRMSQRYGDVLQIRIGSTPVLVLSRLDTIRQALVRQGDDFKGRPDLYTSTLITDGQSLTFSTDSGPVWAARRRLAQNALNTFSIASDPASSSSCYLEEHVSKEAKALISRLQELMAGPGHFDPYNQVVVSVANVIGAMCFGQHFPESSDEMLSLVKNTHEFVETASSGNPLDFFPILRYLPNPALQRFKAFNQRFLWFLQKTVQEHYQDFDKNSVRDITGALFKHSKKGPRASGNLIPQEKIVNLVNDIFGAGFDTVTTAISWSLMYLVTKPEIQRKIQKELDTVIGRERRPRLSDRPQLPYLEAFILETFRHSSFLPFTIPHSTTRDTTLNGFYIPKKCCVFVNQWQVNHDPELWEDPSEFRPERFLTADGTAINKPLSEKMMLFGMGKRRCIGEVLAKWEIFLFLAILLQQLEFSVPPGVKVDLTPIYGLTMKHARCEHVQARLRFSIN

[3] = Metabolic stability in human alamethicin-activated microsomes assessed as conversion to acyl glucuronide form after 1 hr; format: ADME, Microsome
[4] = Metabolic stability in dog assessed as urinary excretion of acyl glucuronide form after 2 hrs; format: ADME, Canis lupus familiaris, Urine
In short: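 Parent-related material excreted as acyl glucuronide measured in a 2 h urine sample collected after dosing in dog.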

CYP2C9 = CYP2C9 (Homo sapiens, UniProt P11712); assay: Inhibition of CYP2C9 at 30 uM; format: ADME
Sequence of CYP2C9 (P11712 whole entry): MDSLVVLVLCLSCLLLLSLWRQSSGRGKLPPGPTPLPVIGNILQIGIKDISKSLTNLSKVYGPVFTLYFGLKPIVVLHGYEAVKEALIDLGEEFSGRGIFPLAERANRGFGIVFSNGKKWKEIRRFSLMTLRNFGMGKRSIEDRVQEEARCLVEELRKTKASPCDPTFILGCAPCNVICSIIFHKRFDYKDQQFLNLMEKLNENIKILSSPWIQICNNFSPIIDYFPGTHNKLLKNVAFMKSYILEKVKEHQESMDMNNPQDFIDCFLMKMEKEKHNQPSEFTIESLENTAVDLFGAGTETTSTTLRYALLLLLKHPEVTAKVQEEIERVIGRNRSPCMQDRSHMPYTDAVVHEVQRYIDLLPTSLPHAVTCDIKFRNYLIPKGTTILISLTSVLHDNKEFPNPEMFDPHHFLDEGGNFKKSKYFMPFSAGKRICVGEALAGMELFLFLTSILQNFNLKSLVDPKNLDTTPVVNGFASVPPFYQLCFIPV

[5] = Volume of distribution at steady state in marmosets at 1 to 3 mg/kg; format: ADME, organism-based; parameters: dose 1-3 mg/kg; details: callitrichinae sp., in vivo; read-out: Vdss
Plasma [6] = assay: Fraction unbound in rat plasma by LC-UVMS; format: ADME, cell-free
In short: (§2)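 Equilibrium dialysis in plasma of the relevant species at 37 °C; free and bound drug quantified by LC-UVMS; reported as % free.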

Rattus norvegicus [7] = assay: Reduction of plasma triacylglycerol excursion in 14 hrs fasted Han-Wistar rat at 0.1 mg/kg, po treated 2 hrs before bolus corn oil administration measured 1.5 hrs post corn oil challenge by oral lipid tolerance test relative to control; format: functional; parameters: scale not given: the % may be the effect or the level left
In short: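 Male Han-Wistar rats (~230 g) on chow diet were fasted 14 h and given compound by oral gavage, suspended in HPMC/Tween. A corn oil bolus (5 mL/kg) followed 2 h later. After 1.5 h, blood was drawn from the abdominal vena cava and plasma TAG measured colorimetrically (GPO-PAP). Result is % reduction versus vehicle-treated controls; n = 6.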

[8] = Apparent permeability from basolateral to apical side in MDCK cells at 10 uM; format: ADME, cell-based, Canis lupus familiaris; details: dog, read-out: permeability
In short: (§3)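 Cultured MDCK cells incubated with compound at 10 µM; apparent permeability (Papp, ×10^-6 cm/s) measured in both apical-to-basolateral and basolateral-to-apical directions.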

Rattus norvegicus [9] = assay: Reduction of adipose triacylglycerol synthesis in 14 hrs fasted Han-Wistar rat assessed as decrease in ratio of [3H]palmitic acid incorporation into TAG and DAG at 1 mg/kg, po after 1.5 hrs relative to control; format: functional; parameters: scale not given: the % may be the effect or the level left; in short: as §1
[10] = Volume of distribution at steady state in rat at 1 to 3 mg/kg; format: ADME, organism-based; parameters: dose 1-3 mg/kg; details: in vivo, read-out: Vdss
Plasma [11] = assay: Fraction unbound in dog plasma by LC-UVMS; format: ADME, cell-free, Canis lupus familiaris; in short: as §2
[12] = Half life in marmosets at 1 to 3 mg/kg, po; format: ADME, organism-based; parameters: dose 1-3 mg/kg, route oral; details: callitrichinae sp., in vivo
[13] = target: T3, Diacylglycerol O-acyltransferase 1 (Rattus norvegicus, UniProt Q9ERM3); assay: Inhibition of rat microsomal DGAT1 by liquid scintillography
T3 sequence (Q9ERM3 whole entry): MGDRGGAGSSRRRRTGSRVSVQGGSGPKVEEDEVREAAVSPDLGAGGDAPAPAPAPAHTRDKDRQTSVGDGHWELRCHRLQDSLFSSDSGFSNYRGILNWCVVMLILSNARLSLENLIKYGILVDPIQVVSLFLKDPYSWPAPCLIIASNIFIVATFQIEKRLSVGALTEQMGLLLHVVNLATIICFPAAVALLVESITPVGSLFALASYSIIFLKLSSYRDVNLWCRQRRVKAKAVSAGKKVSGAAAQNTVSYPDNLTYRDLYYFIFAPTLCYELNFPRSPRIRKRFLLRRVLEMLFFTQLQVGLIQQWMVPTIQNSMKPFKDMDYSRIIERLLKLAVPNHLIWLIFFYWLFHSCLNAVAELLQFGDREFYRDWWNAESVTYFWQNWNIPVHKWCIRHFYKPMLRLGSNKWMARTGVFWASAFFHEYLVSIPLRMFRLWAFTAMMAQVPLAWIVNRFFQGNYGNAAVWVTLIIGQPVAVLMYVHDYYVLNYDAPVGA

[14] = Metabolic stability in dog hepatocytes assessed as conversion to acyl glucuronide form after 2 hrs; format: ADME, cell-based, Canis lupus familiaris, Hepatocyte
[15] = target: T4, Diacylglycerol O-acyltransferase 2 (Homo sapiens) (UniProt Q96PD7); assay: Inhibition of human DGAT2 at 10 uM by liquid scintillography
T4 sequence (whole entry): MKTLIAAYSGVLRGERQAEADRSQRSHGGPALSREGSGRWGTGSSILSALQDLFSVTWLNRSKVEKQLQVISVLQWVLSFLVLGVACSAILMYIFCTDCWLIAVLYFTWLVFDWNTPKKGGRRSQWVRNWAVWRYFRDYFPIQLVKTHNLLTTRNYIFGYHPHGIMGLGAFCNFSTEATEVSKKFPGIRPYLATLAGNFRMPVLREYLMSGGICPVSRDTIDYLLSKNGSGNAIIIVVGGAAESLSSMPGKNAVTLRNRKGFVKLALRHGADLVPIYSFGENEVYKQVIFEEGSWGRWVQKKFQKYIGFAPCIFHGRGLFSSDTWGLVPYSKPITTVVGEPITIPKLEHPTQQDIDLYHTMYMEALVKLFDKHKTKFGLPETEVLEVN

[16] = Metabolic stability in marmosets alamethicin-activated microsomes assessed as conversion to acyl glucuronide form after 1 hr; format: ADME, Microsome; details: callitrichinae sp.
CYP2D6 = CYP2D6 (Homo sapiens, UniProt P10635); assay: Inhibition of CYP2D6 at 30 uM; format: ADME
Sequence of CYP2D6 (P10635 whole entry): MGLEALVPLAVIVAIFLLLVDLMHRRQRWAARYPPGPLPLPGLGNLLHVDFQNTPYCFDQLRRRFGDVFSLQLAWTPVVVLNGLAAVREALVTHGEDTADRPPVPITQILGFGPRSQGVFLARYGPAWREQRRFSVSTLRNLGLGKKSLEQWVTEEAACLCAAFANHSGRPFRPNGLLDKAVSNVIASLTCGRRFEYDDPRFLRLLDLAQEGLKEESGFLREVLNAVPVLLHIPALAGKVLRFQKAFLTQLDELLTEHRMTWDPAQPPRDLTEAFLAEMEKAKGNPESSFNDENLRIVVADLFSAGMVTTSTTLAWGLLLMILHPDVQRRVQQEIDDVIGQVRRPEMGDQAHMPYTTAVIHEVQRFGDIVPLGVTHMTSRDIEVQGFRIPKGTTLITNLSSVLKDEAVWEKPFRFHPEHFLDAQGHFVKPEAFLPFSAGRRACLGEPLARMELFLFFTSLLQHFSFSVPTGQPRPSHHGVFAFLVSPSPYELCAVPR

[17] = Half life in rat at 1 to 3 mg/kg, po; format: ADME, organism-based; parameters: dose 1-3 mg/kg, route oral; details: in vivo
[18] = Aqueous solubility at pH 7.4; format: physicochemical; details: buffer
[19] = Volume of distribution at steady state in dog at 1 to 3 mg/kg; format: ADME, organism-based, Canis lupus familiaris; parameters: dose 1-3 mg/kg; details: in vivo, read-out: Vdss
[20] = Apparent permeability from apical to basolateral side in MDCK cells at 10 uM; format: ADME, cell-based, Canis lupus familiaris; details: dog, read-out: permeability; in short: as §3
[21] = target: T5, Diacylglycerol O-acyltransferase 1 (Homo sapiens, UniProt O75907); assay: Inhibition of human recombinant DGAT1 expressed in Sf9 cells by liquid scintillography
T5 sequence (O75907 whole entry): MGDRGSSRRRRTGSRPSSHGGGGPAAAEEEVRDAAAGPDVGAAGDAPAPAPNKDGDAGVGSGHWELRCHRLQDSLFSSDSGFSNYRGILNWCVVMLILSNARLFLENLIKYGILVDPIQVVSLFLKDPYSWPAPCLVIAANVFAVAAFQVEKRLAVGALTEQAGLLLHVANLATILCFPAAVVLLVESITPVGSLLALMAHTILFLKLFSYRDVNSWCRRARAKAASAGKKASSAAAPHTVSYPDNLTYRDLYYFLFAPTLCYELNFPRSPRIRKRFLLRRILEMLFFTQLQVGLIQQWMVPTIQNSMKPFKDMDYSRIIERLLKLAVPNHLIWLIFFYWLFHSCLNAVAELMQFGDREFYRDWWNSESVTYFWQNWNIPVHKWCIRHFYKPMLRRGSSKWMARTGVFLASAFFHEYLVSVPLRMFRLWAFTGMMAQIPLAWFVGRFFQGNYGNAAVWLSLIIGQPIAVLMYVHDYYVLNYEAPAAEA

CC1(C)Oc2ncnc(N)c2N=C1c1ccc(C23CCC(CC(=O)O)(CC2)CC3)cc1 gave an Activity (Rattus norvegicus [1]) of 54%, an IC50 [2] of 5200 nM and an inhibition at 30 µM (CYP1A2) of under 25%. The Stability [3] was 25%, the Stability [4] was 82% and the inhibition at 30 µM (CYP2C9) was under 25%. It also gave a Vd [5] of 0.88 L/kg, a Fu (Plasma [6]) of 0.91% and an Activity (Rattus norvegicus [7]) of 38%. It also gave a Papp B→A at 10 µM [8] of 26 ×10⁻⁶ cm/s, an Activity (Rattus norvegicus [9]) of 37% and a Vd [10] of 0.7 L/kg. The Fu (Plasma [11]) was 0.6%, the half-life [12] was 9.5 h and the IC50 [13] was 9 nM. It also gave a Stability [14] of 38%, an inhibition [15] of 0% and a Stability [16] of 15%. For the same compound, the inhibition at 30 µM (CYP2D6) was under 25%, the half-life [17] was 5.4 h and the solubility [18] was 12 µM (≈ 5.05 µg/mL). It also gave a Vd [19] of 1 L/kg, a Papp A→B at 10 µM [20] of 18 ×10⁻⁶ cm/s and an IC50 [21] of 15 nM.

Reference: ChEMBL document CHEMBL1152806, “Discovery of a potent, selective, and orally efficacious pyrimidinooxazinyl bicyclooctaneacetic acid diacylglycerol acyltransferase-1 inhibitor” (J Med Chem, 2009)
